Test results from ChEMBL document CHEMBL1125639, “Synthesis and resolution of (+-)-7-chloro-8-hydroxy-1-(3'-iodophenyl)-3-methyl-2,3,4,5-tetrahydro- 1H-3- benzazepine (TISCH): a high affinity and selective iodinated ligand for CNS D1 dopamine receptor” (J Med Chem, 1991).
Several values for one entry are separate records, joined by “and”; a condition that tells them apart may be missing. Equal values may be shown once. Values belong to the compound of their own block, whether it stands above or below them.

Key:
Rattus norvegicus [1] = species: Rattus norvegicus; assay type: functional, Striatum, Membrane
Rattus norvegicus [2] = test: Biodistribution of compound in rats skin after an intravenous injection was measured at 2 min; assay type: ADME, organism-based, Zone of skin; settings: in vivo
Method in brief: (§1)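 Male Sprague-Dawley rats (225-300 g), free access to food and water. Under ether anesthesia, given 0.2 mL saline containing 125I-labelled ligand (2-5 μCi, ~2200 Ci/mmol) into the femoral vein. Killed by cardiac excision at set times. Organs removed, weighed and gamma-counted. % dose/organ is taken against diluted injectate aliquots, with blood and muscle assumed to be 7% and 40% of body weight. Mean of 3 rats ± std dev.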

Rattus norvegicus [3] = test: Biodistribution of compound in rats liver after an intravenous injection was measured at 15 min; assay type: ADME, organism-based; settings: in vivo, 0.25 h
Method in brief: as §1

Rattus norvegicus [4] = test: Regional brain distribution of compound in rats striatum after an intravenous injection was measured at 1 hr; assay type: ADME, organism-based; settings: in vivo
Method in brief: (§2)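 After femoral-vein injection of [125I]-labeled ligand (2-5 μCi, ~2200 Ci/mmol, 0.2 mL saline, ether anesthesia) into male Sprague-Dawley rats (225-300 g), brains were dissected into cortex, striatum and cerebellum, weighed and gamma-counted. % dose/gram calculated against diluted initial dose; regional ratio = % dose/gram of region divided by that of cerebellum.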

Rattus norvegicus [5] = test: Biodistribution of compound in rats heart after an intravenous injection was measured at 1 hr; assay type: ADME, organism-based; settings: in vivo
Method in brief: as §1

Rattus norvegicus [6] = test: Biodistribution of compound in rats spleen after an intravenous injection was measured at 1 hr; assay type: ADME, organism-based; settings: in vivo
Method in brief: as §1

Rattus norvegicus [7] = test: Biodistribution of compound in rats liver after an intravenous injection was measured at 1 hr; assay type: ADME, organism-based; settings: in vivo
Method in brief: as §1

Rattus norvegicus [8] = test: Regional brain distribution of compound in rats cerebellum after an intravenous injection was measured at 15 min; assay type: ADME, organism-based; settings: in vivo, 0.25 h
Method in brief: as §2

Rattus norvegicus [9] = test: Biodistribution of compound in rats thyroid after an intravenous injection was measured at 1 hr; assay type: ADME, organism-based, Thyroid gland; settings: in vivo
Method in brief: as §1

Rattus norvegicus [10] = test: Biodistribution of compound in rats brain after an intravenous injection was measured at 1 hr; assay type: ADME, organism-based; settings: in vivo
Method in brief: (§3)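 Rats (male Sprague-Dawley, 225-300 g) given the 125I ligand (2-5 μCi, ~2200 Ci/mmol) in 0.2 mL saline via the femoral vein under ether anesthesia, then killed at set times. Whole brain removed, weighed and gamma-counted. % dose/organ is taken against diluted injectate aliquots. Mean of 3 rats ± std dev.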

Rattus norvegicus [11] = test: Regional brain distribution of compound in rats striatum after an intravenous injection was measured at 2 min; assay type: ADME, organism-based; settings: in vivo
Method in brief: as §2

Rattus norvegicus [12] = test: Biodistribution of compound in rats blood after an intravenous injection was measured at 1 hr; assay type: ADME, organism-based; settings: in vivo
Method in brief: as §1

Rattus norvegicus [13] = test: Biodistribution of compound in rats blood after an intravenous injection was measured at 15 min; assay type: ADME, organism-based; settings: in vivo, 0.25 h
Method in brief: as §1

Rattus norvegicus [14] = test: Biodistribution of compound in rats brain after an intravenous injection was measured at 2 min; assay type: ADME, organism-based; settings: in vivo
Method in brief: as §3

Rattus norvegicus [15] = test: Biodistribution ratio measured as the ratio of compound present in brain to that of blood at 15 min after intravenous injection; assay type: ADME, organism-based; settings: 0.25 h
Method in brief: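 Male Sprague-Dawley rats (225-300 g) given 0.2 mL saline containing [125I]-labeled ligand (2-5 μCi, ~2200 Ci/mmol) via femoral vein under ether anesthesia; sacrificed at set times by cardiac excision. Brain and blood weighed and gamma-counted against diluted injectate; ratio taken from % dose/gram values, 3 rats per time point.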

Rattus norvegicus [16] = test: Biodistribution of compound in rats blood after an intravenous injection was measured at 2 min; assay type: ADME, organism-based; settings: in vivo
Method in brief: as §1

Rattus norvegicus [17] = test: Biodistribution of compound in rats liver after an intravenous injection was measured at 2 min; assay type: ADME, organism-based; settings: in vivo
Method in brief: as §1

Rattus norvegicus [18] = test: Biodistribution of compound in rats kidney after an intravenous injection was measured at 15 min; assay type: ADME, organism-based; settings: in vivo, 0.25 h
Method in brief: as §1

Rattus norvegicus [19] = test: Biodistribution of compound in rats skin after an intravenous injection was measured at 1 hr; assay type: ADME, organism-based, Zone of skin; settings: in vivo
Method in brief: as §1

Rattus norvegicus [20] = test: Biodistribution of compound in rats lung after an intravenous injection was measured at 2 min; assay type: ADME, organism-based; settings: in vivo
Method in brief: as §1

Rattus norvegicus [21] = test: Regional brain distribution of compound in rats cerebellum after an intravenous injection was measured at 1 hr; assay type: ADME, organism-based; settings: in vivo
Method in brief: as §2

Rattus norvegicus [22] = test: Regional brain distribution of compound in rats cerebellum after an intravenous injection was measured at 2 min; assay type: ADME, organism-based; settings: in vivo
Method in brief: as §2

Ki (Rattus norvegicus [1]): 0.28 nM
Compound: CN1CCc2cc(Cl)c(O)cc2[C@@H](c2ccccc2)C1 [SCH-23390]

Biodistribution (Rattus norvegicus [2]): 8.23
Biodistribution (Rattus norvegicus [3]): 20.35
Biodistribution (Rattus norvegicus [4]): 0.21
Biodistribution (Rattus norvegicus [5]): 0.144
Biodistribution (Rattus norvegicus [6]): 0.025
Biodistribution (Rattus norvegicus [7]): 16.51
Biodistribution (Rattus norvegicus [8]): 0.44
Biodistribution (Rattus norvegicus [9]): 0.035
Biodistribution (Rattus norvegicus [10]): 0.313
Biodistribution (Rattus norvegicus [11]): 0.398 and 0.555
Biodistribution (Rattus norvegicus [12]): 0.975
Biodistribution (Rattus norvegicus [13]): 1.588 and 0.975
Biodistribution (Rattus norvegicus [14]): 1.59
Biodistribution (Rattus norvegicus [15]): 5.77%
Biodistribution (Rattus norvegicus [16]): 2.94
Biodistribution (Rattus norvegicus [17]): 16.13
Biodistribution (Rattus norvegicus [18]): 4.36
Biodistribution (Rattus norvegicus [19]): 7.8
Biodistribution (Rattus norvegicus [20]): 9.02
Biodistribution (Rattus norvegicus [21]): 0.109
Biodistribution (Rattus norvegicus [22]): 0.73
Compound: CN1CCc2cc(Cl)c(O)cc2[C@H](c2cccc(I)c2)C1

Ki (Rattus norvegicus [1]): > 3000 nM
Compound: NCCc1ccc(O)c(O)c1 [DOPAMINE]
